Measured values: ChEMBL document CHEMBL1145604, “Fragment-based discovery of hepatitis C virus NS5b RNA polymerase inhibitors” (Bioorg Med Chem Lett, 2008)

What was measured:
[1] = Inhibition of HCV NS5b RNA polymerase assessed as [3H]UTP incorporation into RNA; parameters: species or system Hepacivirus hominis
How it was run: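 NS5B570n-BK (200 nM) with poly-A:oligo U₁₆ template:primer (8.4 µg/mL), 2.1 µCi tritiated UTP, 1 µM ATP, CTP, GTP in 40 mM Tris-HCl pH 8.0, NaCl, 4 mM DTT, 4 mM MgCl₂; compound serially diluted in DMSO. 2 h at 30 °C, TCA stop, filtration, scintillation counting. IC50 from duplicate means.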

Hepatitis C virus = assay: Antiviral activity against Hepatitis C virus by replicon assay; format: functional, organism-based, Hepacivirus hominis
[2] = Binding affinity to HCV NS5b RNA polymerase by SPR assay; parameters: species or system Hepacivirus hominis

With `C[C@@H]1C[C@H](C)CN(C(=O)c2cc(Br)ccc2N)C1` as the compound, how does the IC50 [1] read?
The IC50 was 17000 nM.

Which IC50 [1] does the source give for `Nc1ccc(Br)cc1C(=O)Nc1ccccc1Cl` here?
The IC50 was 178000 nM.

Which EC50 (Hepatitis C virus) does the source give for `C[C@@H]1C[C@H](C)CN(C(=O)c2cc(Br)ccc2NC(=O)NCC(=O)N(C)C)C1` here?
The EC50 was 5.6 µM.

What about the IC50 [1] of the same compound?
Its IC50 is 600 nM.

What about the Kd [2] of the same compound?
The Kd was 460 nM.

With `C[C@@H]1C[C@H](C)CN(C(=O)c2cc(Br)ccc2NC(=O)CCC(N)=O)C1` as the compound, how does the IC50 [1] read?
Its IC50 is 4300 nM.

What about the Kd [2] of the same compound?
The Kd was 9400 nM.

With `C[C@@H]1C[C@H](C)CN(C(=O)c2cc(Br)ccc2NC(=O)CCCC(=O)O)C1` as the compound, how does the IC50 [1] read?
Its IC50 is 9000 nM.

Which EC50 (Hepatitis C virus) does the source give for `C[C@@H]1C[C@H](C)CN(C(=O)c2cc(Br)ccc2NC(=O)CNC(=O)c2ccccc2)C1` here?
Its EC50 is 5.5 µM.

What about the IC50 [1] of the same compound?
Its IC50 is 130 nM.

What about the Kd [2] of the same compound?
Its Kd is 540 nM.

What does the source list for `C[C@@H]1C[C@H](C)CN(C(=O)c2cc(Br)ccc2NC(=O)CCC(=O)N2CCOCC2)C1`?
EC50 (Hepatitis C virus): 7.4 µM; IC50 [1]: 250 nM

Which results are given for `Cc1cnc(CNC(=O)Nc2ccc(Br)cc2C(=O)N2C[C@H](C)C[C@H](C)C2)cn1`?
EC50 (Hepatitis C virus): 6.9 µM; IC50 [1]: 360 nM; Kd [2]: 350 nM

Which results are given for `C[C@@H]1C[C@H](C)CN(C(=O)c2cc(Br)ccc2NC(=O)CNC(=O)c2ccco2)C1`?
EC50 (Hepatitis C virus): 8.7 µM; IC50 [1]: 250 nM; Kd [2]: 1020 nM

With `Nc1ccc(Br)cc1C(=O)N1CCCCC1` as the compound, how does the IC50 [1] read?
Its IC50 is > 500000 nM.

Which IC50 [1] does the source give for `Nc1ccc(Br)cc1C(=O)NCc1ccccc1` here?
The IC50 was > 500000 nM.

With `C[C@@H]1CN(C(=O)c2cc(Br)ccc2N)C[C@H](C)O1` as the compound, how does the IC50 [1] read?
Its IC50 is 190000 nM.

And the Kd [2]?
The Kd was 36000 nM.

What does the source list for `C[C@@H]1C[C@H](C)CN(C(=O)c2cc(Br)ccc2NC(=O)NCc2ccc(N(C)C)cc2)C1`?
EC50 (Hepatitis C virus): 4.9 µM; IC50 [1]: 1000 nM; Kd [2]: 800 nM

Which IC50 [1] does the source give for `CC1CCCN(C(=O)c2cc(Br)ccc2N)C1` (stereo not given) here?
Its IC50 is 170000 nM.

What about the Kd [2] of the same compound?
Its Kd is 192000 nM.

What does the source list for `C[C@@H]1C[C@H](C)CN(C(=O)c2cc(Br)ccc2NC(=O)CNC(=O)c2cccnc2)C1`?
EC50 (Hepatitis C virus): 5.7 µM; IC50 [1]: 430 nM; Kd [2]: 570 nM

For `C[C@@H]1C[C@H](C)CN(C(=O)c2cc(Br)ccc2NC(=O)CCC(=O)c2cccs2)C1`, which EC50 (Hepatitis C virus) is on record?
Its EC50 is 4.3 µM.

And the IC50 [1]?
Its IC50 is 440 nM.

And the Kd [2]?
Its Kd is 970 nM.

Which EC50 (Hepatitis C virus) does the source give for `C[C@@H]1C[C@H](C)CN(C(=O)c2cc(Br)ccc2NC(=O)CCC(=O)c2cccnc2)C1` here?
Its EC50 is 7.9 µM.

And the IC50 [1]?
Its IC50 is 590 nM.

And the Kd [2]?
The Kd was 1040 nM.

For `Nc1ccc(Br)cc1C(=O)N1CCc2ccccc2C1`, which IC50 [1] is on record?
Its IC50 is 132000 nM.

And the Kd [2]?
The Kd was 210000 nM.

For `COC(=O)CCC(=O)Nc1ccc(Br)cc1C(=O)N1C[C@H](C)C[C@H](C)C1`, which IC50 [1] is on record?
The IC50 was 2100 nM.

For `C[C@@H]1C[C@H](C)CN(C(=O)c2cc(Br)ccc2NC(=O)CC(=O)N(C)C)C1`, which IC50 [1] is on record?
The IC50 was 11000 nM.

What does the source list for `C[C@@H]1C[C@H](C)CN(C(=O)c2cc(Br)ccc2NC(=O)CCC(=O)N(C)C)C1`?
EC50 (Hepatitis C virus): 6.1 µM; IC50 [1]: 400 nM; Kd [2]: 300 nM

With `C[C@@H]1C[C@H](C)CN(C(=O)c2cc(Br)ccc2NC(=O)[C@@H]2C[C@@H](O)CN2C(=O)c2ccco2)C1` as the compound, how does the EC50 (Hepatitis C virus) read?
The EC50 was 3.7 µM.

What about the IC50 [1] of the same compound?
The IC50 was 1030 nM.

And the Kd [2]?
The Kd was 150 nM.

For `O=C(O)CCC(=O)Nc1ccc(Br)cc1C(=O)N1CCSCC1`, which IC50 [1] is on record?
The IC50 was 533000 nM.

For `C[C@@H]1C[C@H](C)CN(C(=O)c2cc(Br)ccc2NC(=O)CCC(=O)O)C1`, which EC50 (Hepatitis C virus) is on record?
Its EC50 is 22.8 µM.

And the IC50 [1]?
The IC50 was 1000 nM.

Which IC50 [1] does the source give for `Nc1ccc(Br)cc1C(=O)N1CCCC1` here?
Its IC50 is > 500000 nM.

Which EC50 (Hepatitis C virus) does the source give for `Cc1cc(CNC(=O)Nc2ccc(Br)cc2C(=O)N2C[C@H](C)C[C@H](C)C2)nn1C` here?
The EC50 was 4.6 µM.

What about the IC50 [1] of the same compound?
Its IC50 is 170 nM.

What about the Kd [2] of the same compound?
Its Kd is 370 nM.

For `C[C@@H]1C[C@H](C)CN(C(=O)c2cc(Br)ccc2NC(=O)CCC(=O)c2ccccn2)C1`, which IC50 [1] is on record?
The IC50 was 540 nM.

What about the Kd [2] of the same compound?
The Kd was 1850 nM.

For `O=C(O)CCC(=O)Nc1ccc(Br)cc1C(=O)NCC1CCCCC1`, which IC50 [1] is on record?
The IC50 was > 500000 nM.

With `C[C@@H]1C[C@H](C)CN(C(=O)c2cc(Br)ccc2NC(=O)[C@@H]2CCCN2C(=O)c2cccnc2)C1` as the compound, how does the EC50 (Hepatitis C virus) read?
Its EC50 is 12.9 µM.

And the IC50 [1]?
The IC50 was 350 nM.

What about the Kd [2] of the same compound?
Its Kd is 1280 nM.

For `CC(C)NC(=O)c1cc(Br)ccc1NC(=O)CCC(=O)O`, which IC50 [1] is on record?
Its IC50 is > 500000 nM.

Which IC50 [1] does the source give for `Nc1ccc(Br)cc1C(=O)N1CCOCC1` here?
Its IC50 is > 500000 nM.

For `C[C@@H]1C[C@H](C)CN(C(=O)c2cc(Br)ccc2NS(C)(=O)=O)C1`, which IC50 [1] is on record?
Its IC50 is 7500 nM.

For `CC(=O)Nc1ccc(Br)cc1C(=O)N1C[C@H](C)C[C@H](C)C1`, which IC50 [1] is on record?
The IC50 was 11000 nM.

What about the Kd [2] of the same compound?
The Kd was 1700 nM.
